{"data": "Published values gathered from unrelated publications", "target": "Serine/threonine-protein kinase STK11 (STK11, Homo sapiens, UniProt Q15831)", "One construct used (Q15831 1-433)": "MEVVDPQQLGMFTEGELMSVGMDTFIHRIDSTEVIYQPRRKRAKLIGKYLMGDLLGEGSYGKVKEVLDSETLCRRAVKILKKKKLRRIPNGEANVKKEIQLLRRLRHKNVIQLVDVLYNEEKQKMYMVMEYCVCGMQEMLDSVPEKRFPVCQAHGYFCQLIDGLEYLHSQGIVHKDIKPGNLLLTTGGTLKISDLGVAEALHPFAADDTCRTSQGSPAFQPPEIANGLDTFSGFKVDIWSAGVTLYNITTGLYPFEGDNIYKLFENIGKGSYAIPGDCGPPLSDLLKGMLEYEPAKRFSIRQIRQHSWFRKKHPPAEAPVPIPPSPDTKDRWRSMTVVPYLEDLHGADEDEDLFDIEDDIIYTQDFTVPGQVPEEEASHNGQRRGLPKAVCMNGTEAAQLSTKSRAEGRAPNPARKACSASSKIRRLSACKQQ", "note": "Lines come from different studies, so protocols differ."}
{"SMILES": "CN(C)C(=O)Cn1cc(-c2nc([C@@](C)(c3ccc(-c4cnc(N)nc4)cc3)C3CC3)no2)cn1", "observed": "cell-free assay", "technique": "competition with immobilised ligand", "tested at": "1 µM", "remaining binding": "77%"}
{"SMILES": "CC1CCCN1c1nccc(-c2cnn3ncccc23)n1 (stereo not shown)", "observed": "binding", "tested at": "1 µM", "remaining binding": "100%"}
{"SMILES": "O=C(O)[C@H]1[C@H](Cn2nnc3ccccc3c2=O)CC[C@@H]1C(=O)c1ccc(OCCC2CCOCC2)cc1", "observed": "cell-free assay", "technique": "competition with immobilised ligand", "tested at": "1 µM", "remaining binding": "76%"}
{"SMILES": "O=C(NCC1CCOCC1)c1n[nH]cc1NC(=O)c1c(F)cccc1F", "observed": "binding", "technique": "competition with immobilised ligand", "tested at": "1 µM", "remaining binding": "100%"}
{"SMILES": "C[C@H](c1ccc(F)cc1)N(Cc1cccc(C(=O)O)c1)C(=O)c1cnc2ccccc2c1", "observed": "cell-free assay", "technique": "competition with immobilised ligand", "tested at": "1 µM", "remaining binding": "100%"}
{"SMILES": "N#Cc1ccccc1CSc1nnc2c(n1)[nH]c1ccccc12", "observed": "binding", "technique": "competition with immobilised ligand", "tested at": "10 µM", "remaining binding": "87%"}
{"SMILES": "C[C@@H]1CN(c2ccc3ncc(-c4ccc5[nH]nc(C6CC6)c5c4)n3n2)C[C@H](C)O1", "observed": "binding", "technique": "competition with immobilised ligand", "tested at": "50 nM", "remaining binding": "72%"}
{"SMILES": "COc1cnc(Nc2cccc(S(N)(=O)=O)c2)nc1N1CCN(c2ccccc2)CC1", "observed": "binding", "technique": "competition with immobilised ligand", "tested at": "1 µM", "remaining binding": "82%"}
{"SMILES": "FC(F)(F)Oc1cccc(-c2cnc3ccc(-c4ccncc4)nn23)c1", "observed": "cell-free assay", "technique": "competition with immobilised ligand", "tested at": "5 µM", "remaining binding": "72%"}
{"SMILES": "O=C(NCCCN1CCOCC1)c1ccc(Nc2nccc(-c3cc4ccccc4s3)n2)cc1", "observed": "binding", "technique": "competition with immobilised ligand", "tested at": "1 µM", "remaining binding": "3.9%"}
{"SMILES": "C[C@@H]1CCN(c2nccc(-c3cnn4ncccc34)n2)C1", "observed": "binding", "tested at": "1 µM", "remaining binding": "100%"}
{"SMILES": "C[C@@H](c1ccc(-n2cnc3c(N)ncnc32)cc1)N1CCc2nn(C)c(Cc3ccccc3)c2C1=O", "observed": "binding", "technique": "competition with immobilised ligand", "tested at": "0.1 µM", "remaining binding": "100%"}
{"SMILES": "Cc1cnn2ncc(-c3ccnc(N(C)C)n3)c2c1", "observed": "binding", "tested at": "1 µM", "remaining binding": "99%"}
{"SMILES": "Cc1nc(C2CCN(C(=O)c3ccc(OC(F)(F)F)cc3N)CC2)c2ncc(N3CCN(C)CC3)cc2n1", "observed": "cell-free assay", "technique": "competition with immobilised ligand", "tested at": "1 µM", "remaining binding": "100%"}
{"SMILES": "F[C@@H]1CCN(c2nccc(-c3cnn4ncccc34)n2)C1", "observed": "binding", "tested at": "1 µM", "remaining binding": "100%"}
{"SMILES": "Cc1cnc(Nc2ccc(C(=O)N3CCC(N4CCCC4)CC3)cc2)nc1-c1cc2ccccc2s1", "observed": "binding", "technique": "competition with immobilised ligand", "tested at": "1 µM", "remaining binding": "2.5%"}
